Test [1] addresses P2Y purinoceptor 1 (Homo sapiens, UniProt P47900). Nature of the test: Percent inhibition of agonist-induced calcium mobilization at P2Y purinoceptor 1 recombinantly expressed in human HEK293 cells at 100 uM dose. It is filed as functional, cell-based. Particulars: in the assay text read “native in” for “recombinantly expressed in”. Put shortly:
(§1)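 Single 100 µM antagonist dose, preincubated 30 min at 37 °C, in a Ca2+ fluorescence assay (Oregon Green 488 BAPTA-1/AM). Agonists: 31.6 nM 2-MeSADP for native P2Y1 and 3.16 µM UTP for native P2Y2, both in HEK293 cells; 1 µM ATPγS for recombinant P2Y11 in 1321N1 cells. Response expressed as % of agonist control; mean ± SEM, n ≥ 3.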
A general note: A change in cytosolic calcium serves as a functional read-out for many receptors and channels.

Test [2] has as its target T1, P2Y purinoceptor 11 (Homo sapiens, UniProt Q96G91).
T1 sequence (Q96G91 whole entry): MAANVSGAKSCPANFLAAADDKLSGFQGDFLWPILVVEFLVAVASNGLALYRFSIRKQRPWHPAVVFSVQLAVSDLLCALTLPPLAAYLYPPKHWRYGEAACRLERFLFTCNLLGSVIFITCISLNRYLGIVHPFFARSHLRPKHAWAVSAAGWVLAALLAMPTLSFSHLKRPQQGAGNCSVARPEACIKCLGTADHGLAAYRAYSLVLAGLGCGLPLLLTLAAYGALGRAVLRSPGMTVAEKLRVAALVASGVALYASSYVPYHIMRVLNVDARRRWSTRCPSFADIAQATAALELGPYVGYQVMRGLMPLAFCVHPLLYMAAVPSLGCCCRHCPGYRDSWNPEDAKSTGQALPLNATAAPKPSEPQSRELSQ
Nature of the test: Inhibitory concentration against P2Y purinoceptor 11 expressed in 1321N1 astrocytoma cells; n=3. Type of test: cell-based. Put shortly: (§2)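 Human P2Y11 stably expressed in 1321N1 astrocytoma cells (G418 selection), loaded with Oregon Green 488 BAPTA-1/AM (3 µM, 60 min, 25 °C) in Krebs-HEPES. Compound preincubated 30 min at 37 °C before injection of 1 µM ATPγS. Ca2+ fluorescence read at ex 485/em 520 nm for 30 s. IC50 from concentration-inhibition curves; independent experiments each run in triplicate.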

Test [3] addresses T2, P2Y purinoceptor 11 (Homo sapiens) (UniProt Q96G91).
T2 sequence (whole entry): T1 sequence (Q96G91 whole entry)
Briefly: Percent inhibition of agonist-induced calcium mobilization at P2Y purinoceptor 11 recombinantly expressed in human 1321N1 astrocytoma cells at 100 uM dose.

In test [4] the target is T2, P2Y purinoceptor 11 (Homo sapiens). Nature of the test: Relative potency was measured against P2Y purinoceptor 11. Type of test: functional.
Test [5] deals with P2Y purinoceptor 2 (Homo sapiens, UniProt P41231). Nature of the test: Percent inhibition of agonist-induced calcium mobilization at P2Y purinoceptor 2 recombinantly expressed in human HEK293 cells at 100 uM dose. Type of test: functional, cell-based. Particulars: in the assay text read “native in” for “recombinantly expressed in”. Summed up:
as §1

Test [6] addresses T1, P2Y purinoceptor 11. Nature of the test: Inhibitory concentration against P2Y purinoceptor 11 expressed in 1321N1 astrocytoma cells; n=6. It is filed as cell-based. Put shortly:
as §2

Test [7] concerns the target T1, P2Y purinoceptor 11. Briefly: Inhibitory concentration against P2Y purinoceptor 11 expressed in 1321N1 astrocytoma cells; n=4. Type of test: cell-based. Put shortly:
as §2

Test [8] deals with T1, P2Y purinoceptor 11. Briefly: Inhibitory concentration against P2Y purinoceptor 11 expressed in 1321N1 astrocytoma cells; n=7. It is filed as cell-based. Summed up: as §2

Chain of P2Y purinoceptor 1 (P47900 whole entry): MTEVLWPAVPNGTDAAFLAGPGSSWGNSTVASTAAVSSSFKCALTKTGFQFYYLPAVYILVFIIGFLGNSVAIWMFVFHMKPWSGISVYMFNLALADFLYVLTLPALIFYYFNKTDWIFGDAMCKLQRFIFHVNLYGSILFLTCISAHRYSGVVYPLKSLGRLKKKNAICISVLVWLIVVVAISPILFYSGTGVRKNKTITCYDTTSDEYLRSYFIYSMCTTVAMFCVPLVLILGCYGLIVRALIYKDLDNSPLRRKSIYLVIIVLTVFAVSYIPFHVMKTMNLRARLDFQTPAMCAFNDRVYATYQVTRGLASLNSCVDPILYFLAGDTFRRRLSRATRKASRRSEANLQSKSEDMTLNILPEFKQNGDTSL
Chain of P2Y purinoceptor 2 (P41231 whole entry): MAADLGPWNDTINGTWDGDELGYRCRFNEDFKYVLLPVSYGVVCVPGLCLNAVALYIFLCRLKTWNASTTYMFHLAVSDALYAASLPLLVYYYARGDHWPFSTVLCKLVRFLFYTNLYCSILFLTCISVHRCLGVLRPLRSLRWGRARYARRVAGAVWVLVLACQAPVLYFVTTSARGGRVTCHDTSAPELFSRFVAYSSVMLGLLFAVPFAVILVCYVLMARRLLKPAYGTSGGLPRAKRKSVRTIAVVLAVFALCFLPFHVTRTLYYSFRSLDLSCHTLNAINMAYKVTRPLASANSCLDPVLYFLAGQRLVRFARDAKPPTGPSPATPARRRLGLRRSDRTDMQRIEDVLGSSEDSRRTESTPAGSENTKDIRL

Regarding `CCc1ccc(C(=O)Nc2ccc(S(=O)(=O)O)c3cc(S(=O)(=O)O)cc(S(=O)(=O)O)c23)cc1NC(=O)c1cccc(NC(=O)Nc2cccc(C(=O)Nc3cc(C(=O)Nc4ccc(S(=O)(=O)O)c5cc(S(=O)(=O)O)cc(S(=O)(=O)O)c45)ccc3CC)c2)c1`, the inhibition in test [1] was 48.7%; in test [3], 84.9%; in test [5] it was 48.8%. Moreover, affinity in test [2] was put at a Ki of 1000 nM. In test [4], this molecule returned a Rel potency of 4.5.
Take `Cc1ccc(C(=O)Nc2ccc(S(=O)(=O)O)c3cc(S(=O)(=O)O)cc(S(=O)(=O)O)c23)cc1NC(=O)c1cccc(NC(=O)Nc2cccc(C(=O)Nc3cc(C(=O)Nc4ccc(S(=O)(=O)O)c5cc(S(=O)(=O)O)cc(S(=O)(=O)O)c45)ccc3C)c2)c1` [SURAMIN]: the inhibition in test [1] was found to be 54.5%; in test [3] it was 93.7%; in test [5], 50.5%. In addition, the Rel potency in test [4] was determined as 15. In test [6], this molecule showed a Ki of 302 nM.
For the molecule `COCc1ccc(C(=O)Nc2ccc(S(=O)(=O)O)c3cc(S(=O)(=O)O)cc(S(=O)(=O)O)c23)cc1NC(=O)c1cccc(NC(=O)Nc2cccc(C(=O)Nc3cc(C(=O)Nc4ccc(S(=O)(=O)O)c5cc(S(=O)(=O)O)cc(S(=O)(=O)O)c45)ccc3COC)c2)c1`, the inhibition in test [1] came to 47.5%; in test [3], 71.6%; in test [5] it was 44.3%. The molecule also showed a Rel potency in test [4] of 1.9. Further, affinity in test [7] was put at a Ki of 2400 nM.
Turning to `O=C(Nc1cccc(C(=O)Nc2ccc(S(=O)(=O)O)c3cc(S(=O)(=O)O)cc(S(=O)(=O)O)c23)c1)Nc1cccc(C(=O)Nc2ccc(S(=O)(=O)O)c3cc(S(=O)(=O)O)cc(S(=O)(=O)O)c23)c1`, the inhibition in test [1] is 19.7%; in test [3] it was 54.2%; in test [5], 24%.
On to `O=C(Nc1cc(C(=O)Nc2ccc(S(=O)(=O)O)c3cc(S(=O)(=O)O)cc(S(=O)(=O)O)c23)ccc1Cl)Nc1cc(C(=O)Nc2ccc(S(=O)(=O)O)c3cc(S(=O)(=O)O)cc(S(=O)(=O)O)c23)ccc1Cl`, for which the inhibition in test [1] stood at 57.8%; in test [3], 59%; in test [5], 0%.
Turning to `CCc1ccc(C(=O)Nc2ccc(S(=O)(=O)O)c3cc(S(=O)(=O)O)cc(S(=O)(=O)O)c23)cc1NC(=O)Nc1cc(C(=O)Nc2ccc(S(=O)(=O)O)c3cc(S(=O)(=O)O)cc(S(=O)(=O)O)c23)ccc1CC`, the inhibition in test [1] amounted to 38.4%; in test [3], 39.9%; in test [5], 20.8%.
Taken in the same sequence, the figures for `CC(C)c1ccc(C(=O)Nc2ccc(S(=O)(=O)O)c3cc(S(=O)(=O)O)cc(S(=O)(=O)O)c23)cc1NC(=O)Nc1cc(C(=O)Nc2ccc(S(=O)(=O)O)c3cc(S(=O)(=O)O)cc(S(=O)(=O)O)c23)ccc1C(C)C` were 28.7%, 23.2% and 14.2%.
For `O=C(Nc1cc(C(=O)Nc2ccc(S(=O)(=O)O)c3cc(S(=O)(=O)O)cc(S(=O)(=O)O)c23)ccc1F)Nc1cc(C(=O)Nc2ccc(S(=O)(=O)O)c3cc(S(=O)(=O)O)cc(S(=O)(=O)O)c23)ccc1F`, in that order: 60%, 64.7% and 0%.
For the molecule `O=C(Nc1cccc(C(=O)Nc2cc(C(=O)Nc3ccc(S(=O)(=O)O)c4cc(S(=O)(=O)O)cc(S(=O)(=O)O)c34)ccc2Cl)c1)Nc1cccc(C(=O)Nc2cc(C(=O)Nc3ccc(S(=O)(=O)O)c4cc(S(=O)(=O)O)cc(S(=O)(=O)O)c34)ccc2Cl)c1`, the inhibition amounted to 40.6% in test [1], 93% in test [3] and 55.2% in test [5]. For the same molecule, the Ki in test [8] was 107 nM. In test [4], this molecule gave a Rel potency of 42.
On to `COc1ccc(C(=O)Nc2ccc(S(=O)(=O)O)c3cc(S(=O)(=O)O)cc(S(=O)(=O)O)c23)cc1NC(=O)Nc1cc(C(=O)Nc2ccc(S(=O)(=O)O)c3cc(S(=O)(=O)O)cc(S(=O)(=O)O)c23)ccc1OC`, for which the inhibition in test [1] worked out at 40%; in test [3], 11.2%; in test [5] it was 53.6%.
As for `O=C(Nc1cccc(C(=O)Nc2cc(C(=O)Nc3ccc(S(=O)(=O)O)c4cc(S(=O)(=O)O)cc(S(=O)(=O)O)c34)ccc2-c2ccccc2)c1)Nc1cccc(C(=O)Nc2cc(C(=O)Nc3ccc(S(=O)(=O)O)c4cc(S(=O)(=O)O)cc(S(=O)(=O)O)c34)ccc2-c2ccccc2)c1`, the results for the inhibition in test [1], in test [3] and in test [5] were 75.1%, 79.9% and 73.2%, respectively. In addition, affinity in test [2] was put at a Ki of 302 nM. The molecule also showed a Rel potency in test [4] of 15.
For `Cc1ccc(C(=O)Nc2ccc(S(=O)(=O)O)c3cc(S(=O)(=O)O)cc(S(=O)(=O)O)c23)cc1NC(=O)Nc1cc(C(=O)Nc2ccc(S(=O)(=O)O)c3cc(S(=O)(=O)O)cc(S(=O)(=O)O)c23)ccc1C`, in that order: 0%, 86.6%, 28.4%, 7590 nM and 0.6.
As to `COCc1ccc(C(=O)Nc2ccc(S(=O)(=O)O)c3cc(S(=O)(=O)O)cc(S(=O)(=O)O)c23)cc1NC(=O)Nc1cc(C(=O)Nc2ccc(S(=O)(=O)O)c3cc(S(=O)(=O)O)cc(S(=O)(=O)O)c23)ccc1COC`, the inhibition in test [1] worked out at 31.7%; in test [3], 23.8%; in test [5], 13%.
Taken in the same sequence, the figures for `O=C(Nc1cc(C(=O)Nc2ccc(S(=O)(=O)O)c3cc(S(=O)(=O)O)cc(S(=O)(=O)O)c23)ccc1-c1ccccc1)Nc1cc(C(=O)Nc2ccc(S(=O)(=O)O)c3cc(S(=O)(=O)O)cc(S(=O)(=O)O)c23)ccc1-c1ccccc1` were 34.2%, 35.9% and 0%.
Consider `CC(C)c1ccc(C(=O)Nc2ccc(S(=O)(=O)O)c3cc(S(=O)(=O)O)cc(S(=O)(=O)O)c23)cc1NC(=O)c1cccc(NC(=O)Nc2cccc(C(=O)Nc3cc(C(=O)Nc4ccc(S(=O)(=O)O)c5cc(S(=O)(=O)O)cc(S(=O)(=O)O)c45)ccc3C(C)C)c2)c1`, for which the figures for the inhibition in test [1], in test [3] and in test [5] were 45%, 83.1% and 31.1%, respectively. In test [2], this molecule had a Ki of 447 nM. In test [4], the Rel potency was determined as 10.
For the molecule `COc1ccc(C(=O)Nc2ccc(S(=O)(=O)O)c3cc(S(=O)(=O)O)cc(S(=O)(=O)O)c23)cc1NC(=O)c1cccc(NC(=O)Nc2cccc(C(=O)Nc3cc(C(=O)Nc4ccc(S(=O)(=O)O)c5cc(S(=O)(=O)O)cc(S(=O)(=O)O)c45)ccc3OC)c2)c1`, the inhibition in test [1] came out at 23.2%; in test [3], 92.2%; in test [5], 44.9%. The molecule further had a Ki in test [8] of 75.9 nM. For the same molecule, the Rel potency in test [4] worked out at 59.

A word on the inhibition: it is the relative decrease from the control value, in per cent. What is called Ki is a dissociation constant, usually derived from enzyme kinetics or from competition with a known ligand. High values mean lower affinity, low ones higher affinity.

The record behind these values is ChEMBL document CHEMBL1140384, “Synthesis and structure-activity relationships of suramin-derived P2Y11 receptor antagonists with nanomolar potency” (J Med Chem, 2005).
